Columns and labels:
[1] = Incorporation of infused FAA into brain lipids of unanesthetized mice; format: in vivo, C57BL/6J male mice
[2] = Plasma kinetics of FAA during 5-min intravenous infusion in unanesthetized mice; format: in vivo, C57BL/6J male mice; conditions: for plasma area under the curve: 5-min intravenous infusion, mice
Procedure, shortened: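 Male C57BL/6J mice, 2–3 mo, unanesthetized after 3 h recovery at 37°C. Test compound (0.3 or 1.6 nmol per mouse) in HEPES–fatty acid-free BSA (50 mg/mL, pH 7.4) was infused intravenously at variable rate for 5 min. Arterial plasma was sampled at 0–4.9 min, Folch-extracted, pentafluorobenzyl-derivatized, and analysed by NCI GC/MS against a 17:0 internal standard. AUC was derived by trapezoidal integration; n = 2–3.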

SMILES: O=C(O)CCC/C=C\C/C=C\C/C=C\C/C=C\CCCCCF [FAA, 20-Fluoroarachidonic Acid]
- FAA concentration within brain phospholipids (rank order) ([1]; both doses, end of 5-min infusion, Fig. 2A): highest in PtdIns and ChoGlp, followed by EtnGlp and PtdSer
- incorporation coefficient k*, high versus low infusion dose ([1]; brain lipids, 0.3 vs 1.6 nmol, Fig. 3): lower for the high-infusion dose than for the low-infusion dose
- FAA detected in brain UFA, triglyceride and cholesteryl ester fractions ([1]; end of 5-min infusion, mouse brain): < 0.01 nmol/g
- FAA concentration in plasma over time ([2]; 0.3 or 1.6 nmol infused intravenously over 5 min, Fig. 1): increased over time in a dose-dependent manner
- plasma area under the curve ([2]; high dose (1.6 nmol)): 0.236 ± 0.0189 µM·h
- plasma area under the curve ([2]; low dose (0.3 nmol)): 0.0297 ± 0.0217 µM·h

Source: publication PMC3509950 (Journal of nuclear medicine : official publication, Society …, 2012)
